Test results as given in ChEMBL document CHEMBL1152562, “Design, synthesis and evaluation of flavonoid derivatives as potent AChE inhibitors” (Bioorg Med Chem, 2009).

How the values were obtained:
Butyrylcholinesterase = Butyrylcholinesterase (Rattus norvegicus, UniProt Q9JKC1); assay: Inhibition of BChE in rat serum after 15 mins by modified Ellman's method; format: cell-free
In short: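 Enzyme source was rat serum. Substrate butyrylthiocholine iodide 0.4 mmol/L in sodium phosphate buffer ([…]). Serum was incubated with the test compound at several concentrations at 37 °C for 15 min. Activity was read spectrophotometrically by a modified Ellman method, with IC50 derived from the concentration series.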

Acetylcholinesterase = target: T1, Acetylcholinesterase (Rattus norvegicus, UniProt P37136); assay: Inhibition of AChE in rat cortex after 15 mins by modified Ellman's method
T1 sequence (P37136 whole entry): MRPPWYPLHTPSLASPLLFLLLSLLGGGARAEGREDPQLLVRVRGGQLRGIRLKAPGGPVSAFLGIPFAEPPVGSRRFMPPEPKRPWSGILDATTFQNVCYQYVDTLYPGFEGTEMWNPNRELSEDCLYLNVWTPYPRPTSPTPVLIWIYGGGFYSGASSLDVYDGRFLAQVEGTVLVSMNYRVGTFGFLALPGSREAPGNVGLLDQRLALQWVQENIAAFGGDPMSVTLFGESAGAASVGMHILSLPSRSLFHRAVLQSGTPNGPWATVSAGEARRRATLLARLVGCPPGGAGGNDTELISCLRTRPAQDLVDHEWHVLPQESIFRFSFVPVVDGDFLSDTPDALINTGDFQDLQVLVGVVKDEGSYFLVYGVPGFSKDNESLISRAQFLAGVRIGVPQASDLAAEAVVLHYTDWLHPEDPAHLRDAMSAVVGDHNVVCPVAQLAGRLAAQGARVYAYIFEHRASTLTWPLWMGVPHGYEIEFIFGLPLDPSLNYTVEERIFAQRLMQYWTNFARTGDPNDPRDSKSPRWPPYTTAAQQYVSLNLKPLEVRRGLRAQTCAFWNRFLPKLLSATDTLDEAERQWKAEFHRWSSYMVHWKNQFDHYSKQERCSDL

Butyrylcholinesterase, sequence (Q9JKC1 whole entry): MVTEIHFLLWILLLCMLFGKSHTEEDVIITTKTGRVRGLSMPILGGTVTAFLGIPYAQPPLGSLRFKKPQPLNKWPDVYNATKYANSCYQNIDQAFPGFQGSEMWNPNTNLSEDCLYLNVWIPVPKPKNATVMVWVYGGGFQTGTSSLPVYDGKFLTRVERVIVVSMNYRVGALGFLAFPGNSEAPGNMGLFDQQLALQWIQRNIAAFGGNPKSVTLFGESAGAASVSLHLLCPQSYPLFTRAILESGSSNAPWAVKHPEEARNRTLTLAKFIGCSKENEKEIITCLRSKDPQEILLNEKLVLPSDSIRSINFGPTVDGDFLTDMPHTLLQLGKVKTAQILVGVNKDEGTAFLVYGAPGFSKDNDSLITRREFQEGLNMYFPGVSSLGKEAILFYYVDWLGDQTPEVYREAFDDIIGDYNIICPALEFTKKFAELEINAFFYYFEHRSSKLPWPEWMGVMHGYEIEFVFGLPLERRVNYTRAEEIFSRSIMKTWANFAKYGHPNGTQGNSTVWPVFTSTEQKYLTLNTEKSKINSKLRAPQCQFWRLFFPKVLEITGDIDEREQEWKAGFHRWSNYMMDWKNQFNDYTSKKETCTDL

COc1cc2oc(-c3ccc(CN4CCCC4)cc3)cc(=O)c2cc1OC
IC50 (Butyrylcholinesterase): 89.7 µM
IC50 (Acetylcholinesterase): 0.055 µM

CCN(C)Cc1ccc(/C=C/C(=O)c2cc(OC)c(OC)cc2O)cc1
IC50 (Butyrylcholinesterase): > 100 µM
IC50 (Acetylcholinesterase): 0.126 µM

CCN(CC)Cc1ccc(/C=C/C(=O)c2cc(OC)c(OC)cc2O)cc1
IC50 (Butyrylcholinesterase): > 100 µM
IC50 (Acetylcholinesterase): 0.103 µM

CCN(CC)Cc1cccc(/C=C/C(=O)c2cc(OC)c(OC)cc2O)c1
IC50 (Butyrylcholinesterase): > 100 µM
IC50 (Acetylcholinesterase): 1.61 µM

COc1cc(O)c(C(=O)/C=C/c2ccc(CN3CCCC3)cc2)cc1OC
IC50 (Butyrylcholinesterase): > 100 µM
IC50 (Acetylcholinesterase): 0.037 µM

COc1cc(O)c(C(=O)/C=C/c2cccc(CN3CCCC3)c2)cc1OC
IC50 (Butyrylcholinesterase): 77.3 µM
IC50 (Acetylcholinesterase): 0.047 µM

COc1cc(O)c(C(=O)/C=C/c2ccc(CN3CCCCC3)cc2)cc1OC
IC50 (Butyrylcholinesterase): > 100 µM
IC50 (Acetylcholinesterase): 0.122 µM

CCN(C)Cc1ccc(-c2cc(=O)c3cc(OC)c(OC)cc3o2)cc1
IC50 (Butyrylcholinesterase): > 100 µM
IC50 (Acetylcholinesterase): 0.336 µM

CCN(CC)Cc1ccc(-c2cc(=O)c3cc(OC)c(OC)cc3o2)cc1
IC50 (Butyrylcholinesterase): 64.6 µM
IC50 (Acetylcholinesterase): 0.639 µM

CCN(CC)Cc1cccc(-c2cc(=O)c3cc(OC)c(OC)cc3o2)c1
IC50 (Butyrylcholinesterase): > 100 µM
IC50 (Acetylcholinesterase): 5.99 µM

COc1cc2oc(-c3cccc(CN4CCCC4)c3)cc(=O)c2cc1OC
IC50 (Butyrylcholinesterase): > 100 µM
IC50 (Acetylcholinesterase): 0.704 µM

COc1cc2oc(-c3ccc(CN4CCCCC4)cc3)cc(=O)c2cc1OC
IC50 (Butyrylcholinesterase): 75.2 µM
IC50 (Acetylcholinesterase): 0.034 µM

CCN(C)Cc1ccc(C2CC(=O)c3cc(OC)c(OC)cc3O2)cc1 (stereo not drawn)
IC50 (Butyrylcholinesterase): > 100 µM
IC50 (Acetylcholinesterase): 4.67 µM

CCN(CC)Cc1ccc(C2CC(=O)c3cc(OC)c(OC)cc3O2)cc1 (stereo not drawn)
IC50 (Butyrylcholinesterase): > 100 µM
IC50 (Acetylcholinesterase): 4.97 µM

CCN(CC)Cc1cccc(C2CC(=O)c3cc(OC)c(OC)cc3O2)c1 (stereo not drawn)
IC50 (Butyrylcholinesterase): > 100 µM
IC50 (Acetylcholinesterase): 172 µM

COc1cc2c(cc1OC)C(=O)CC(c1ccc(CN3CCCC3)cc1)O2 (stereo not drawn)
IC50 (Butyrylcholinesterase): 68.2 µM
IC50 (Acetylcholinesterase): 1.24 µM

COc1cc2c(cc1OC)C(=O)CC(c1cccc(CN3CCCC3)c1)O2 (stereo not drawn)
IC50 (Butyrylcholinesterase): > 100 µM
IC50 (Acetylcholinesterase): 5.36 µM

COc1cc2c(cc1OC)C(=O)CC(c1ccc(CN3CCCCC3)cc1)O2 (stereo not drawn)
IC50 (Butyrylcholinesterase): 48 µM
IC50 (Acetylcholinesterase): 0.248 µM

CCN(C)Cc1ccc(-c2coc3cc(OC)c(OC)cc3c2=O)cc1
IC50 (Butyrylcholinesterase): 61 µM
IC50 (Acetylcholinesterase): 0.171 µM

CCN(CC)Cc1ccc(-c2coc3cc(OC)c(OC)cc3c2=O)cc1
IC50 (Butyrylcholinesterase): > 100 µM
IC50 (Acetylcholinesterase): 0.599 µM

CCN(CC)Cc1cccc(-c2coc3cc(OC)c(OC)cc3c2=O)c1
IC50 (Butyrylcholinesterase): > 100 µM
IC50 (Acetylcholinesterase): 0.56 µM

COc1cc2occ(-c3ccc(CN4CCCC4)cc3)c(=O)c2cc1OC
IC50 (Butyrylcholinesterase): 18.3 µM
IC50 (Acetylcholinesterase): 0.004 µM

COc1cc2occ(-c3cccc(CN4CCCC4)c3)c(=O)c2cc1OC
IC50 (Butyrylcholinesterase): > 100 µM
IC50 (Acetylcholinesterase): 0.07 µM

COc1cc2occ(-c3ccc(CN4CCCCC4)cc3)c(=O)c2cc1OC
IC50 (Butyrylcholinesterase): > 100 µM
IC50 (Acetylcholinesterase): 0.068 µM
